The values that follow come from ChEMBL document CHEMBL3259783, “Inhibitory effects of novel synthetic methimazole derivatives on mushroom tyrosinase and melanogenesis” (Bioorg Med Chem, 2014).

Data set [1] can be described thus: (§1) Antimelanogenic activity in mouse B16/F10 cells assessed as inhibition of alpha-MSH-induced melanin formation at 1 mM after 24 hrs by ELISA relative to control. It counts as functional. Particulars: B16-F10, 24 h. The gist of the method: (§2)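 B16/F10 cells seeded 1 × 10^5 per well, grown 48 h at 37 °C, 5% CO2; stimulated with 100 nM α-MSH for 24 h, then exposed to 1 mM test agent (kojic acid reference) for 24 h. After PBS washes, pellets dissolved in 1 N NaOH/10% DMSO, 1 h at 80 °C; A405 read. Content = sample/control × 100%; triplicate, mean ± SD.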
(An ELISA detects its analyte on a solid surface through an enzyme-linked reagent.)

Data set [2] addresses T1, Tyrosinase (Agaricus bisporus, UniProt O42713).
T1 sequence (O42713 whole entry): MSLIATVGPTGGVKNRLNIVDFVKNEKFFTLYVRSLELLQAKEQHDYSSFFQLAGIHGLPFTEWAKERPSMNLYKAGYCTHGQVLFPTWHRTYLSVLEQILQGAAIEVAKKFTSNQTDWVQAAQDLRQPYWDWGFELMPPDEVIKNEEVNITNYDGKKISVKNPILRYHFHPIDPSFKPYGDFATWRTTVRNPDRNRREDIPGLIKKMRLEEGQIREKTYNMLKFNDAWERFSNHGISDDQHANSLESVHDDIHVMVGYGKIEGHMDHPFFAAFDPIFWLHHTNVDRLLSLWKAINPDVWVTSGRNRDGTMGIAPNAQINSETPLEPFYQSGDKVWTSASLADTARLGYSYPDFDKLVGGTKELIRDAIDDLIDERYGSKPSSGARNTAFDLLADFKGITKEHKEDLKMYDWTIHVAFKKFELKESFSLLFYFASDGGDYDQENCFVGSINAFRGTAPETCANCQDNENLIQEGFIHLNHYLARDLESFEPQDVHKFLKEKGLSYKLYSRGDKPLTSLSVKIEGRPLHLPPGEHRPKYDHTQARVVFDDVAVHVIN
Briefly: (§3) Inhibition of mushroom tyrosinase-mediated L-tyrosine hydroxylation after 30 mins by ELISA. The procedure, abridged: (§4)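 Mushroom tyrosinase with L-tyrosine substrate; dipotassium hydrogen phosphate buffer as vehicle control. Mixture held 25 °C for 30 min, dopachrome read at 475 nm. Inhibition % = (1 − ABSsample/ABScontrol) × 100. IC50 from regression of the dose–response curve; triplicate, mean ± SD of 3 independent runs.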

For data set [3], the target named is T2, Tyrosinase (Agaricus bisporus) (UniProt O42713).
T2 sequence (whole entry): T1 sequence (O42713 whole entry)
The data set is described as §3. The gist of the method:
as §4

The nature of data set [4]: Cytotoxicity against mouse B16/F10 cells at 2 mM after 24 hrs by MTT assay. The format is cell-based. The settings on record: b16-f10, 24 h, 2000 µM. The gist of the method: (§5)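 B16/F10 cells in DMEM with 10% FBS, penicillin, streptomycin and amphotericin at 37 °C, 5% CO2. Seeded 3 × 10^4 per well, adhered 24 h, exposed to 1 or 2 mM compound in fresh DMEM for 24 h. MTT (0.5 mg/mL in PBS) added for 40 min at 37 °C; formazan dissolved in DMSO, A570 read. Viability as % of untreated control; triplicate.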
In general terms: Tetrazolium assays rely on reduction of a dye to a coloured formazan, in cell work by metabolically active cells.

Data set [5] is described as follows: Cytotoxicity against mouse B16/F10 cells at 1 mM after 24 hrs by MTT assay. Particulars: b16-f10, 24 h, 1000 µM. It counts as cell-based. The procedure, abridged: as §5
The target of data set [6] is T1, Tyrosinase. Briefly: Noncompetitive inhibition of mushroom tyrosinase-mediated L-tyrosine oxidation assessed as enzyme-inhibitor complex after 10 mins by Lineweaver-Burk plot analysis.
For data set [7], the target named is T2, Tyrosinase (Agaricus bisporus). Briefly: Noncompetitive inhibition of mushroom tyrosinase-mediated L-tyrosine oxidation assessed as enzyme-substrate-inhibitor complex after 10 mins by Lineweaver-Burk plot analysis.
Data set [8] has the same target. Briefly: Mixed-type inhibition of mushroom tyrosinase-mediated L-tyrosine oxidation assessed as enzyme-substrate-inhibitor complex after 10 mins by Lineweaver-Burk plot analysis.
For data set [9], the target named is T1, Tyrosinase. Briefly: Mixed-type inhibition of mushroom tyrosinase-mediated L-tyrosine oxidation assessed as enzyme-inhibitor complex after 10 mins by Lineweaver-Burk plot analysis.
Another data set relates to B16-F10. Described as §1. It counts as functional. The gist of the method:
as §2

Each structure is given as a SMILES string. Activity calls are given as the source filed them. No cut-off for these calls is given here.

On to `Cn1ccn(C(=O)OC(C)(C)C)c1=S`, for which the inhibition at 1000 µM in data set [1] came to 49.3%. For the same compound, 1450 µM corresponded to half-maximal inhibition on Tyrosinase [2] (IC50). The inhibition entry in data set [3] is “Dose-dependent effect”. Further, the Activity result in [4] and in [5] was “Non-toxic” throughout. The inhibitory constant (Ki) at Tyrosinase [6] was 1750 µM. The Kis in [7] is 1.75 mM.
`O=c1cc(CO)occ1O` [KOJIC ACID]: in data set [1], the inhibition at 1000 µM is 56.9%.
Consider `Cn1ccnc1S` [METHIMAZOLE], for which the Kis in [8] was found to be 1.91 mM. The inhibition at 1000 µM in data set [1] is 88.7%. In addition, in data set [3], the inhibition entry was “Dose-dependent effect”.
As to `COC(=O)C(N)Cn1ccn(C)c1=S` (stereo not drawn), the inhibition result in data set [3] was “inactive”.
On the same count and under the same terms, as for `COC(=O)C(Cn1ccn(C)c1=S)NC(=O)OC(C)(C)C` (stereo not drawn), the entry is “inactive”.
`Cn1cc[nH]c1=S` [METHIMAZOLE]: the Ki at Tyrosinase [9] came to 470 µM. The compound also gave a 50% inhibitory concentration (IC50) against Tyrosinase [2] of 1430 µM. In addition, the Activity result in data set [4] was “Toxic”.
Regarding `Sc1ncc[nH]1`, the Kis in [8] was 2.8 mM. Further, on Tyrosinase [9], the Ki amounted to 570 µM. Moreover, in the data set with B16-F10, the inhibition entry was “Active”. The compound also showed an IC50 on Tyrosinase [2] of 4110 µM. Moreover, the inhibition entry in [3] was “Dose-dependent effect”. Besides, in data set [5], the Activity result is recorded as “Toxic”.
Take `Cn1ccn(CC(N)C(=O)O)c1=S` (stereo not drawn): the inhibition entry in data set [3] is “inactive”.

Broadly, the inhibition is the change of the read-out against control, counted positive when it falls. By IC50 is commonly meant the concentration at which inhibition is half-maximal. Read a high IC50 as weaker potency. Broadly, the Ki is a measure of affinity in units of concentration, obtained from inhibition or displacement.
